The record followed here is ChEMBL document CHEMBL4184225, “Discovery of selective 2,4-diaminoquinazoline toll-like receptor 7 (TLR 7) agonists” (Bioorg Med Chem Lett, 2018).

Each structure is given as a SMILES string.

The nature of series [1]: Metabolic stability in mouse liver microsomes assessed as drug metabolism after 15 mins at 1 uM. The class given is ADME, microsome. Conditions: read-out: Drug metabolism. In outline: (§1)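 Compound at 1µM incubated with liver microsomes of the stated species. Percent of compound metabolized after 15 min.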
In series [2] the target is T1, Toll-like receptor 7 (Homo sapiens) (UniProt Q9NYK1).
T1 sequence (whole entry): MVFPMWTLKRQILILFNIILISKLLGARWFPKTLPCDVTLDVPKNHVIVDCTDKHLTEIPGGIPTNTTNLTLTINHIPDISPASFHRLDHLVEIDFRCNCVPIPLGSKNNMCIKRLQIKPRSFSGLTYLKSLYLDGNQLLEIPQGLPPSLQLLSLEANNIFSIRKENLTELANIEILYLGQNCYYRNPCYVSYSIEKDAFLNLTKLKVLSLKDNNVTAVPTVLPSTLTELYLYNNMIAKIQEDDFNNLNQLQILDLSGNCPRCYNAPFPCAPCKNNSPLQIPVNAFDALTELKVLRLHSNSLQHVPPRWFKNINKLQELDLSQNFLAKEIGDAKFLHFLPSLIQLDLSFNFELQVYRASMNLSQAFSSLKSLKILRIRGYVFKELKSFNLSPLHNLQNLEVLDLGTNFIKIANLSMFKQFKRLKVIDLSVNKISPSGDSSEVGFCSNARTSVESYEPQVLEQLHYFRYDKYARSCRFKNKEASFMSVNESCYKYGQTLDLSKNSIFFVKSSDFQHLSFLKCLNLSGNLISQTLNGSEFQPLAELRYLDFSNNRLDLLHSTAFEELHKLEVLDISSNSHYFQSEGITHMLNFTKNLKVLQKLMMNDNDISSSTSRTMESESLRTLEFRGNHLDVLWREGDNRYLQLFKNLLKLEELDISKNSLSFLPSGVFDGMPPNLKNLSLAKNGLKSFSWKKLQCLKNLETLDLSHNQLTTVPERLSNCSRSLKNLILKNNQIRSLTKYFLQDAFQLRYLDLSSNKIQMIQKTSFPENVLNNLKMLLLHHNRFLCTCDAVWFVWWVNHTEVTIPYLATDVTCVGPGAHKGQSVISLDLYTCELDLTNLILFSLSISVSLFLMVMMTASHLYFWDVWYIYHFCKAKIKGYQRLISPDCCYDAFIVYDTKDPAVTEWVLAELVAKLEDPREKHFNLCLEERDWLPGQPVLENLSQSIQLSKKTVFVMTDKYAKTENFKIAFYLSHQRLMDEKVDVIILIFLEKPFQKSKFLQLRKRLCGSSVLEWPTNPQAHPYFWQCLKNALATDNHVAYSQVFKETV
The series is described as follows: Agonist activity at human TLR7 expressed in HEK293 cells assessed as induction of receptor activation incubated for 6 hrs by NF-kappaB-luciferase reporter gene assay. Type of series: cell-based. In outline: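 HEK293 cells transiently transfected overnight with CMV-TLR7 (wild type or dLRR2 mutant) plus NFκB-luc plasmids. Seeded at 1.67 x 10^5 cells/mL onto compound in 4% DMSO (stock), 6 h at 37°C, 5% CO2, luciferase readout. Quadruplicate dose-response. LEC is the concentration giving an effect at least two-fold above assay SD. Values averaged over independent experiments where repeated.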
(Reporter assays use an easily measured gene product as a stand-in for the process of interest.)

Series [3] in a line: Metabolic stability in human liver microsomes assessed as drug metabolism after 15 mins at 1 uM. Type of series: ADME, microsome. As to conditions: read-out: Drug metabolism. In outline: as §1
The nature of series [4]: Cytotoxic activity against HEK293 cells assessed as reduction in cell viability incubated for 6 hrs. As to conditions: human. The class given is cell-based. The essentials: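 HEK293 cells transfected with the CMV-TLR7 construct alone, treated with a compound dilution series for 6 h at 37°C, 5% CO₂. Viability read by ATP luminescence. Reported as CC50.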
For series [5], the target named is T1, Toll-like receptor 7 (Homo sapiens). The series is described as follows: Agonist activity at TLR7 in human PBMC assessed as suppression of HCV replicon replication in human HuH7 luc/neo cells harboring RNA encoding bicistronic expression construct comprising wild type HCV type 1b NS3-NS5B regions exposed to conditioned media from compound treated PBMCs by luciferase reporter gene assay. Type of series: cell-based. The essentials:
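PBMCs from buffy coats of at least two donors (Ficoll), in RPMI with 10% human AB serum, 2 x 10^5 cells/well, incubated overnight with compound. Supernatant transferred onto Huh7-luc/neo replicon cells plated the day before (2.2 x 10^3/well). Luciferase read after 24 h. EC50 is the concentration applied to PBMCs giving 50% luciferase reduction. Recombinant IFN-α2a standard.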

The target of series [6] is T2, Toll-like receptor 8 (Homo sapiens, UniProt Q9NR97).
T2 sequence (Q9NR97 whole entry): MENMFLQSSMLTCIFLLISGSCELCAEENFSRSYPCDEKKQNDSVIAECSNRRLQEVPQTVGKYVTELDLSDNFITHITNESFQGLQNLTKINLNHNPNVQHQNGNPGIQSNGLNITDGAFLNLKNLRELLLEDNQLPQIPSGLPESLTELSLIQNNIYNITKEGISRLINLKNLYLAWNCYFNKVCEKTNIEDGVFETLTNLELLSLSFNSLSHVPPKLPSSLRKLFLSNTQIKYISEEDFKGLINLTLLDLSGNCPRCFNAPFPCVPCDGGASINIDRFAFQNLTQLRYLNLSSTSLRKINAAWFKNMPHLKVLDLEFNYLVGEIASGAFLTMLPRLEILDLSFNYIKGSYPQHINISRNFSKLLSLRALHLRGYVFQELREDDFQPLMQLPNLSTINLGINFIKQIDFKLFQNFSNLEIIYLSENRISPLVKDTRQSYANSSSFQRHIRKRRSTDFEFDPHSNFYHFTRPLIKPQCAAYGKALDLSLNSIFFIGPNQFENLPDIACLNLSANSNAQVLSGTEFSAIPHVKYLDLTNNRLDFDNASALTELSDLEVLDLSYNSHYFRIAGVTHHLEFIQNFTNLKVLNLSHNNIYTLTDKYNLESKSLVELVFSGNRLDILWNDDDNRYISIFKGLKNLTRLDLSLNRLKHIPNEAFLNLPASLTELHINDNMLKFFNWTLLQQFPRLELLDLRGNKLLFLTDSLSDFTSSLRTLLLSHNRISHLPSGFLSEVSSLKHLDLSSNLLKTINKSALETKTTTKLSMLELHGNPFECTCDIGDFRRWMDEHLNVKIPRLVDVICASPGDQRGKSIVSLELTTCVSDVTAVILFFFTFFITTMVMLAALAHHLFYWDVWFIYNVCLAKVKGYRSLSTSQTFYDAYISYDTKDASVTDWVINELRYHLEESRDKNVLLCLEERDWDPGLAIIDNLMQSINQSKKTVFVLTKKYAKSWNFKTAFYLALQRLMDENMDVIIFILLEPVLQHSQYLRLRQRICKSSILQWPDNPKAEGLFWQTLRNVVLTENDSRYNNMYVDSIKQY
The series is described as follows: Agonist activity at human TLR8 expressed in HEK293 cells assessed as induction of receptor activation incubated for 6 hrs by NF-kappaB-luciferase reporter gene assay. The class given is cell-based. As to conditions: hek293, 6 h. The essentials:
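HEK293 cells transiently transfected overnight at 37°C with CMV-TLR8 plasmid (wild type or dLRR2 mutant) plus NFκB-luc reporter, then exposed to compound for 6 h at 37°C, 5% CO₂. Luciferase read-out. Quadruplicate dose-response. LEC is the concentration giving an effect at least two-fold above the assay SD, averaged over two or more independent experiments.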

The species named for series [7] is Homo sapiens. The series is described as follows: Selectivity index, ratio of MEC for agonist activity at human TLR8 expressed in HEK293 cells to MEC for agonist activity at human TLR7 expressed in HEK293 cells as. The class given is cell-based. The essentials: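 Ratio of TLR8 to TLR7 LEC from HEK293 NFκB-luciferase reporter assays. Cells were transiently transfected with TLR7 or TLR8 construct plus NFκB-luc and treated with compound for 6 h at 37°C. LEC is the lowest concentration with signal at least two-fold above the assay SD, from quadruplicate dose-response curves.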

Take `CCCCNc1nc(N)nc2cccc(C)c12`: the metabolised at 0.25 h, 1 µM was 100% in series [1] and 96% in series [3]. Further, the results for the MEC in series [2], in series [5] and in series [6] were 0.5 µM, 0.32 µM and 0.3 µM, respectively. Besides, the CC50 (as a rule, the concentration that lowers cell viability or growth by half) at 6 h in series [4] is greater than 25 µM.
As for `CCCCNc1nc(N)nc2cccc(C(=O)N[C@@H](C)c3ccccc3OC)c12`, the metabolised at 0.25 h, 1 µM in series [1] and in series [3] was 99% each time. Besides, the values for the MEC in series [2], in series [5] and in series [6] were 0.28 µM, 0.14 µM and greater than 25 µM, respectively. In addition, in series [4], the CC50 at 6 h is greater than 25 µM.
With `CCCCNc1nc(N)nc2cccc(C(=O)N[C@@H](C)c3cccc(OC)c3)c12`, the values for the metabolised at 0.25 h, 1 µM in series [1] and in series [3] were 96% and 97%, respectively. In addition, the results for the MEC in series [2], in series [5] and in series [6] were 0.37 µM, 0.5 µM and greater than 25 µM, respectively. Further, the CC50 at 6 h in series [4] was greater than 25 µM.
`CCCCOc1nc(N)c2c(n1)N(Cc1cccc(CN3CCCC3)c1)CC(=O)N2`: in series [7], the Ratio came to 30.
As to `CCCCNc1nc(N)nc2cccc(CCc3ccccc3)c12`, the metabolised at 0.25 h, 1 µM in series [1] came out at 97%; in series [3] it was 24%. The MEC in series [2] was 0.13 µM; in series [5] it was 0.27 µM; in series [6] it was 0.47 µM. For the same compound, the CC50 at 6 h in series [4] is greater than 25 µM.
On to `CCCCNc1nc(N)nc2cccc(OCCOC)c12`, for which the metabolised at 0.25 h, 1 µM in series [1] turned out to be 98%; in series [3] it was 59%. Moreover, the MEC in series [2] was 0.1 µM; in series [5] it was 0.12 µM; in series [6] it was 0.2 µM. The CC50 at 6 h in series [4] is greater than 25 µM.
On to `CCCCNc1nc(N)nc2cccc(OC)c12`, for which the metabolised at 0.25 h, 1 µM in series [1] was found to be 100%; in series [3] it was 98%. For the same compound, the MEC in series [2] came out at 0.4 µM; in series [5], 0.1 µM; in series [6], 0.1 µM. In addition, the CC50 at 6 h in series [4] was greater than 25 µM.
